# Screening results: PubChem BioAssay, several laboratories
# procasp3 activ = procaspase-3 (human) activation. hit rate 0.11% among 330,000. P42574. recombinant procaspase-3 D3A, Ac-DEVD-pNA absorbance 405 nm. activation, % at 8.5 µM;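 active means activation above the mean of all tested compounds plus 3 SD, cut at about 21% in these data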
# Target sequence (P42574 whole entry D9A/D28A/D175A): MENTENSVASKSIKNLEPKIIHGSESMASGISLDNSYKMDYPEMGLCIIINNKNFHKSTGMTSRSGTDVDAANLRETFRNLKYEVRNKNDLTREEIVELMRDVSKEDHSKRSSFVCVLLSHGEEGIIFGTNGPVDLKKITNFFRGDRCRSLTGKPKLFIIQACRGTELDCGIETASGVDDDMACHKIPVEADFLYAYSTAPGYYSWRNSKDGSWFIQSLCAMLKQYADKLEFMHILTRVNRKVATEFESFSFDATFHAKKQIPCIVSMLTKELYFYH
#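 Evaluation: percent activation relative to control range; Material: Procaspase-3 D3A mutant, all three cleavage aspartates alanine; Compound: single dose, 8.5 µM nominal compound, 0.8% DMSO; Replication: one well per compound; Signal: absorbance at 405 nm, 0 and 120 min; Schedule: 1 h preincubation plus 2 h reaction at 25 °C.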
# procasp7 counter = counter-screen: procaspase-7 (human) activation. activation, % at 8.5 µM. hit rate 0.093% among 330,000. P55210. AID 463210. recombinant procaspase-7, Ac-DEVD-pNA absorbance 405 nm; D23A/D198A/D206A triple mutant, cannot self-cleave; scale: DMSO 0, 5 µM enzyme 100;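 active means percent activation above the screen-wide mean plus 3 SD, cut at about 25% in these data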
# Target sequence (P55210 whole entry D23A/D198A/D206A): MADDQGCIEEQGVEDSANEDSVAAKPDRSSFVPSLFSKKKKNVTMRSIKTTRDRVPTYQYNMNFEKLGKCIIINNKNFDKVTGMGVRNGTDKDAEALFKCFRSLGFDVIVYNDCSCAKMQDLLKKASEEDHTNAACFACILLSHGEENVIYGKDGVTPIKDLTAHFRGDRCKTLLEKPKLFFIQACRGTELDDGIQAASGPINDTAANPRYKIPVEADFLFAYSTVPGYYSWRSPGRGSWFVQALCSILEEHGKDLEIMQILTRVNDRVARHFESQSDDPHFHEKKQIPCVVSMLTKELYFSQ
#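 buffer or medium = Zinc-free HEPES/NaCl buffer, pH 7.4 | material = Procaspase-7 triple mutant (PC-7 D3A) | input = 2 µM procaspase-7 mutant as dispensed | signal = Epi-absorbance of released pNA at 405 nm, two timepoints | timing = 1 h preincubation, 2 h reaction | replicates = singlicate compound testing | evaluation = % activation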
# MPTP block = blocks calcium-induced mitochondrial swelling | isolated mouse mitochondria, Ca2+ swelling absorbance, 30 min | inhibition, % at 10 µM | hit rate 1.4% among 360,000;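 active means inhibition of 50% or more, scaled per plate between neutral and stimulator controls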
# aDG glyco up = increases alpha dystroglycan glycosylation; Pro5-aDG cells, alpha-DG glycosylation AlphaScreen (IIH6); 0% Pro5, 100% B10-LARGE cell signal; AID 624168; hit rate 0.22% among 360,000; activation, % at 10 µM;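 active means activation of at least 8% versus controls, or a plate z-score of at least 8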;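 further: Pro5 are CHO cells carrying HIG-tagged alpha-DG that lacks glycosylation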
# NR3A LBD binder = modulators (binders) of human NR3A ligand-binding domain | AID 1259313 | Tm shift relative to glycine control, % at 25 µM | hit rate 2.5% among 340,000 | NR3A LBD differential scanning fluorimetry, Tm shift; 0% = protein alone, 100% = glycine-bound protein;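 active means melting temperature shift of at least 10% of the positive control shift, at one fixed dose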
# aDG glyco conf = confirmation of alpha dystroglycan glycosylation activators; shares compounds with aDG glyco up; hit rate 17% among 600; activation, % at 10 µM (by protocol); AID 651671; Pro5-aDG cells, alpha-DG glycosylation, IIH6 AlphaLISA; scaled to LARGE-overexpressing B10 cells as 100%;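 active means activation of at least 7% in one or more replicates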;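 further: cells exposed to compound for two days before detection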
# Hits are given with their value; n = inactive; x = not tested or not shown. This is a sample that favours compounds with a hit; in the whole collection about 3.7% have one here.
SMILES,procasp3 activ,procasp7 counter,MPTP block,aDG glyco up,NR3A LBD binder,aDG glyco conf
O=C1O[C@@H](c2ccccc2)C[C@@H](O)C(=O)CCCc2ccccc21,x,x,n,n,x,x
COc1cc(C#Cc2c(-c3cncn3C)n(C)c3ccc(Br)cc23)cc(OC)c1,n,n,n,5.0,n,n
CCN(CC(=O)Nc1c(F)cccc1F)C(=O)c1cccc(S(=O)(=O)N2CCCCCC2)c1,n,n,n,n,n,x
CCOC(=O)CN(C(=O)CSc1nnc(CNc2ccc(F)cc2)n1CC)c1ccc(F)cc1,n,n,n,5.2,n,n
COc1ccccc1NS(=O)(=O)c1cc(NC(=O)C(C)C)ccc1N1CCCCC1,n,n,n,n,n,x
CC1CCCCN1C(=O)CSc1nnc2c(n1)[nH]c1ccc(F)cc12 (configuration not stated),n,n,n,n,n,x
NNc1nnc2c3cc(F)ccc3n(Cc3ccccc3)c2n1,n,n,n,5.1,n,n
COc1cccc(N2CCN(c3ccc([N+](=O)[O-])cn3)CC2)c1,n,n,n,3.4,n,n
Cc1cccc(OCC(=O)Nc2cc(S(=O)(=O)N3CCOCC3)ccc2N2CCCC2)c1C,n,n,n,7.4,n,n
Cc1ccc(NS(=O)(=O)N2CCCCC2)cc1,x,x,n,n,n,x
Cc1c(C(=O)NCc2ccc(C(F)(F)F)cc2)sc(=O)n1Cc1ccc(S(=O)(=O)N(C)C)cc1,x,x,n,n,x,x
CCCCCNCC(=O)Nc1cccc(C(=O)Nc2cccc(C(F)(F)F)c2)c1,n,n,n,15.8,n,10.1
Cc1c(C(=O)Nc2cccc(Cl)c2)c2ccccn2c1CCc1ccncc1,x,x,n,n,n,x
CCOc1ccc(-c2[nH]ncc2Oc2cccc(OC)c2)c(O)c1,n,n,n,n,n,x
COc1ccc(C(=O)COC(=O)/C=C/c2ccccc2)cc1,n,n,n,n,n,x
CCc1ccc(C2c3[nH]c4ccccc4c3CCN2C(=O)CN2CCN(CC)CC2)cc1 (configuration not stated),n,n,n,8.0,n,12.5
CCn1c(C)nc2cc(S(=O)(=O)C(F)(F)C(F)C(F)(F)F)ccc21 (configuration not stated),n,n,n,4.4,n,n
CC(C)COc1cccc(C(=O)NNC(=O)C2COc3ccccc3O2)c1 (configuration not stated),n,n,n,6.2,n,n
Cn1c(SCc2cccc([N+](=O)[O-])c2)nc2ccccc2c1=O,n,n,n,2.6,n,n
Cc1ccc(NC(=O)Cc2nc(CCl)cs2)cc1,n,n,n,n,n,x
N#CC1=C(SCC(=O)NC2CC2)NC(=O)C(C#N)C12CCCCC2 (configuration not stated),n,n,n,n,n,x
CC(C)C[C@@H](CN)NC(=O)c1nc[nH]c1C(=O)N[C@@H](C)C(=O)CNC[C@H](C)NC(=O)c1nc[nH]c1C(=O)N[C@@H](C)C(=O)O,x,x,n,n,n,x
CCN(CC)S(=O)(=O)c1ccc(OC)c(NC(=O)CSCc2c(C)noc2C)c1,n,n,n,n,n,x
COc1cc(-c2ccc(NC(=O)CN3CCC(C)CC3)c(OC)c2)ccc1NC(=O)CN1CCC(C)CC1,x,x,n,18.3,n,4.0
O=C(NCCCn1ccnc1)c1sc2cc([N+](=O)[O-])ccc2c1Cl,x,x,n,n,x,x
SMILES,procasp3 activ,procasp7 counter,MPTP block,aDG glyco up,NR3A LBD binder,aDG glyco conf
C=CCN(c1ccccc1)S(=O)(=O)c1cccc(C(=O)NCc2ccco2)c1,n,n,n,n,n,x
CCC(c1nnnn1Cc1cccs1)N1CCN(c2nc3ccccc3s2)CC1 (configuration not stated),n,n,n,11.7,n,3.4
CCOC(=O)C1=C(C)NC(=O)NC1c1ccc(NC(C)=O)cc1 (configuration not stated),n,n,n,n,n,x
CCN(CC)CCCN(C(=O)c1ccccc1F)c1nc(-c2ccc(OC)cc2)cs1,n,n,n,4.0,n,n
COc1ccc(NC(=O)CN2CCC(C)CC2)c([N+](=O)[O-])c1,n,n,n,n,n,x
COc1cccc(OCCNC(=O)c2cc([N+](=O)[O-])cc([N+](=O)[O-])c2)c1,n,n,n,n,n,x
COc1cc(C(=O)C(=O)N2CCC(Cc3ccccc3)CC2)cc2ccccc12,x,x,n,10.4,x,n
CN1CCN(NC(=O)c2cc(-c3cccc(Cl)c3)nc3ccccc23)CC1,n,n,n,n,n,x
CC(C)NC(=O)N(C)C[C@H]1Oc2ccc(NS(=O)(=O)c3cn(C)cn3)cc2C(=O)N([C@H](C)CO)C[C@@H]1C,n,n,n,9.3,n,n
COC(=O)C1=NN(C(C)(C)CC(C)=O)C2C(=O)N(C3CCCCC3)C(=O)C12 (configuration not stated),n,n,n,3.1,n,n
CCc1ccccc1NC(=O)COC(=O)c1c(C)nsc1NC,n,n,n,4.0,n,n
c1ccc2c(-c3cc(C4CCNCC4)[nH]n3)cccc2c1,n,n,n,13.9,n,6.4
Cc1ccc(S(=O)(=O)N2CC3(O)CN(C(=O)OC(C)C)N(C(=O)OC(C)C)CC3(OC(=O)NCc3ccccc3F)C2)cc1 (configuration not stated),x,x,n,n,x,x
CCOC(=O)C(=CNc1cc(C)nn1-c1ccc(C)cc1)C(=O)OCC,n,n,n,4.7,n,n
O=C(Nc1ccc2c(c1)OCO2)Nc1ccc2c(c1)OCO2,n,n,n,n,n,x
Cc1cccc(C)c1NC(=O)C1c2ccccc2OCC(=O)N1CCc1ccccc1 (configuration not stated),x,x,n,n,x,x
O=C1CC(c2ccccc2)n2nc(NC(=O)C3CCCO3)nc2N1 (configuration not stated),n,n,n,3.1,n,n
O=C(COc1ccccc1Br)NCCC1=CCCCC1,n,n,n,3.6,n,n
COCCNc1nc(NCc2ccc(C(C)C)cc2)c2sccc2n1,x,x,n,7.3,x,n
O=C(NC(NC(=S)Nc1cccc(C(=O)O)c1)C(Cl)(Cl)Cl)OCc1ccccc1 (configuration not stated),n,n,n,n,n,x
Oc1[nH]c2ccccc2c1N=Nc1ccccn1,x,x,n,n,n,x
COCCNC(=O)C1CCCN(C(=O)c2cc(-c3cccs3)oc2C)CC1 (configuration not stated),x,x,n,n,x,x
COc1c(N)c2c(c([N+](=O)[O-])c1OC)C(=O)OC2,x,x,n,n,n,x
O=C(NC(=S)Nc1nc(-c2ccccc2)cs1)c1cccnc1,n,n,n,n,n,x
CCOC(=O)C1=C(C)OC(N)=C(C#N)C1c1ccc(OC)c(C)c1OC (configuration not stated),n,n,n,9.7,n,n
CC(C)NC(NC(=O)/C=C/c1ccccc1)C(Cl)(Cl)Cl (configuration not stated),n,n,n,n,n,x
CC(=O)c1ccc(N2CCN(C(=S)Nc3ccccc3)CC2)cc1,n,n,n,n,n,x
O=C(CSc1ccc(Cl)cc1)N/N=C/c1ccc([N+](=O)[O-])o1,n,n,n,3.2,n,n
CCn1c2c(c(=N)c3ccccc31)CCC2,n,n,n,3.4,n,n
